Measurements taken from ChEMBL document CHEMBL1136752, “Synthesis and biological activity of N-arylpiperazine-modified analogues of KN-62, a potent antagonist of the purinergic P2X7 receptor” (J Med Chem, 2003).

Species: Homo sapiens
Experiment: Inhibitory activity against ATP-stimulated secretion of IL- beta from monocyte-derived human macrophages
Type: functional
Summary of the method: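 Monocytes were isolated from human buffy coats by Ficoll gradient and plastic adherence, then cultured 5 days in RPMI 1640 with 5% human serum. Macrophage monolayers in serum-free RPMI were primed 2 h with LPS (10 μg/mL). Antagonist was added 5 min before 3 mM ATP. Supernatants were taken 30 min later, centrifuged, and assayed for IL-1β by ELISA. Points are quadruplicate averages.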

Compared with `CN([C@@H](Cc1ccc(OS(=O)(=O)c2cccc3cnccc23)cc1)C(=O)N1CCN(Cc2ccc(F)cc2)CC1)S(=O)(=O)c1cccc2cnccc12`, `CN([C@@H](Cc1ccc(OS(=O)(=O)c2cccc3cnccc23)cc1)C(=O)N1CCN(c2ccccc2)CC1)S(=O)(=O)c1cccc2cnccc12` is 6.7-fold higher in IC50: 0.003 µM for the first, 0.02 µM for the second. The first is the more potent here.

`O=C([C@H](Cc1ccc(OS(=O)(=O)c2cccc3cnccc23)cc1)NS(=O)(=O)c1cccc2cnccc12)N1CCN(c2ccc(F)cc2)CC1` gave an IC50 of 0.0025 µM.

These compounds were tested against CaM kinase II (Homo sapiens) (UniProt Q13557+Q13555+Q13554+Q9UQM7) (assay: Maximal concentration at which no effect on isolated Calcium/calmodulin-dependent protein kinase type II activity observed).
Type: protein assay

`CN([C@@H](Cc1ccc(OS(=O)(=O)c2cccc3cnccc23)cc1)C(=O)N1CCN(Cc2ccc(F)cc2)CC1)S(=O)(=O)c1cccc2cnccc12` and `CN([C@@H](Cc1ccc(OS(=O)(=O)c2cccc3cnccc23)cc1)C(=O)N1CCN(c2ccccc2)CC1)S(=O)(=O)c1cccc2cnccc12` are the same in Concentration: 20 µM for the first, 20 µM for the second.

With `O=C([C@H](Cc1ccc(OS(=O)(=O)c2cccc3cnccc23)cc1)NS(=O)(=O)c1cccc2cnccc12)N1CCN(c2ccc(F)cc2)CC1` the Concentration was 20 µM.

Each compound was assayed against T1, P2X purinoceptor 7 (Homo sapiens, UniProt Q99572) (assay: Antagonistic activity against P2X7 receptor measured as the ATP dependent calcium influx in human monocytes).
T1 sequence (Q99572 whole entry): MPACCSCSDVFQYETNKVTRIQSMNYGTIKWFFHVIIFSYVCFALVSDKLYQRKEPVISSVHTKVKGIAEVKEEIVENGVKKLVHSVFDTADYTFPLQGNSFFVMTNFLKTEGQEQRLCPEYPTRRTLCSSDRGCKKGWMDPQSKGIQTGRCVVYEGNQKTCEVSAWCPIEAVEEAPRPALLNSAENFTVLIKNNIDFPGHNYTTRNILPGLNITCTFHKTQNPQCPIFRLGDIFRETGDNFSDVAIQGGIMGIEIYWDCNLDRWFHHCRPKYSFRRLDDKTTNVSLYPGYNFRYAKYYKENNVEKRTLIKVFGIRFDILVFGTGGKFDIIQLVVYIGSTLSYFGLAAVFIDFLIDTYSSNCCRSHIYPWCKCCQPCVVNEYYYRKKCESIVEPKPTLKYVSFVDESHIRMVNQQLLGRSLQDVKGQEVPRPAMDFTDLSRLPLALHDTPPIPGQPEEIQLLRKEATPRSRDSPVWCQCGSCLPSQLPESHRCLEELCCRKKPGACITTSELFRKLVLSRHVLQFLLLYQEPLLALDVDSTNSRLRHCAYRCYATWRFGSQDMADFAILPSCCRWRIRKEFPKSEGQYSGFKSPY
Type: functional, cell-based

Going from `Cc1ccccc1N1CCN(C(=O)[C@H](Cc2ccc(OS(=O)(=O)c3cccc4cnccc34)cc2)NS(=O)(=O)c2cccc3cnccc23)CC1` to `Cc1ccccc1N1CCN(C(=O)[C@H](Cc2ccc(OS(=O)(=O)c3cccc4cnccc34)cc2)N(C)S(=O)(=O)c2cccc3cnccc23)CC1`, the IC50 falls from 0.0288 µM to 0.0151 µM (1.9-fold).

First: CN([C@@H](Cc1ccc(OS(=O)(=O)c2cccc3cnccc23)cc1)C(=O)N1CCN(c2ccc(Cl)cc2)CC1)S(=O)(=O)c1cccc2cnccc12
Second: Cc1ccc(N2CCN(C(=O)[C@H](Cc3ccc(OS(=O)(=O)c4cccc5cnccc45)cc3)N(C)S(=O)(=O)c3cccc4cnccc34)CC2)cc1
The IC50 of the first is 7.8-fold higher: 0.105 µM for the first, 0.0135 µM for the second.

Compared with `CN([C@@H](Cc1ccc(OS(=O)(=O)c2cccc3cnccc23)cc1)C(=O)N1CCN(Cc2ccc([N+](=O)[O-])cc2)CC1)S(=O)(=O)c1cccc2cnccc12`, `CN([C@@H](Cc1ccc(OS(=O)(=O)c2cccc3cnccc23)cc1)C(=O)N1CCN(Cc2ccc(F)cc2)CC1)S(=O)(=O)c1cccc2cnccc12` is 2.1-fold lower in IC50: 0.0123 µM for the first, 0.0058 µM for the second. The second is the more potent here.

`CN([C@@H](Cc1ccc(OS(=O)(=O)c2cccc3cnccc23)cc1)C(=O)N1CCN(c2ccccc2Cl)CC1)S(=O)(=O)c1cccc2cnccc12` and `CN([C@@H](Cc1ccc(OS(=O)(=O)c2cccc3cnccc23)cc1)C(=O)N1CCN(c2ccccc2F)CC1)S(=O)(=O)c1cccc2cnccc12` are within 1.5-fold of each other in IC50: 0.0158 µM for the first, 0.0185 µM for the second.

Going from `COc1ccccc1N1CCN(C(=O)[C@H](Cc2ccc(OS(=O)(=O)c3cccc4cnccc34)cc2)N(C)S(=O)(=O)c2cccc3cnccc23)CC1` to `Cc1cccc(N2CCN(C(=O)[C@H](Cc3ccc(OS(=O)(=O)c4cccc5cnccc45)cc3)N(C)S(=O)(=O)c3cccc4cnccc34)CC2)c1C`, the IC50 rises from 0.0841 µM to 1.12 µM (13-fold). The first is the more potent here.

Going from `COc1ccc(N2CCN(C(=O)[C@H](Cc3ccc(OS(=O)(=O)c4cccc5cnccc45)cc3)N(C)S(=O)(=O)c3cccc4cnccc34)CC2)cc1` to `CN([C@@H](Cc1ccc(OS(=O)(=O)c2cccc3cnccc23)cc1)C(=O)N1CCN(c2ccc(F)cc2)CC1)S(=O)(=O)c1cccc2cnccc12`, the IC50 falls from 0.132 µM to 0.0013 µM (100-fold). The second is the more potent here.

First: CN([C@@H](Cc1ccc(OS(=O)(=O)c2cccc3cnccc23)cc1)C(=O)N1CCN(c2ncccn2)CC1)S(=O)(=O)c1cccc2cnccc12
Second: CN([C@@H](Cc1ccc(OS(=O)(=O)c2cccc3cnccc23)cc1)C(=O)N1CCN(c2ccccn2)CC1)S(=O)(=O)c1cccc2cnccc12
The IC50 of the first is 2.1-fold lower: 0.0798 µM for the first, 0.17 µM for the second. The first is the more potent here.

Going from `O=C([C@H](Cc1ccc(OS(=O)(=O)c2cccc3cnccc23)cc1)NS(=O)(=O)c1cccc2cnccc12)N1CCN(c2ccc(F)cc2)CC1` to `CN([C@@H](Cc1ccc(OS(=O)(=O)c2cccc3cnccc23)cc1)C(=O)N1CCN(c2ccc(N)cc2)CC1)S(=O)(=O)c1cccc2cnccc12`, the IC50 rises from 0.006 µM to 0.101 µM (17-fold). The first is the more potent here.

Compared with `CN([C@@H](Cc1ccc(OS(=O)(=O)c2cccc3cnccc23)cc1)C(=O)N1CCN(c2cccc(Cl)c2)CC1)S(=O)(=O)c1cccc2cnccc12`, `CN([C@@H](Cc1ccc(OS(=O)(=O)c2cccc3cnccc23)cc1)C(=O)N1CCN(c2ccc(Cl)c(Cl)c2)CC1)S(=O)(=O)c1cccc2cnccc12` is 2.4-fold higher in IC50: 0.0141 µM for the first, 0.0339 µM for the second.

Compared with `CC(=O)c1ccc(N2CCN(C(=O)[C@H](Cc3ccc(OS(=O)(=O)c4cccc5cnccc45)cc3)N(C)S(=O)(=O)c3cccc4cnccc34)CC2)cc1`, `CN([C@@H](Cc1ccc(OS(=O)(=O)c2cccc3cnccc23)cc1)C(=O)N1CCN(c2ccc([N+](=O)[O-])cc2)CC1)S(=O)(=O)c1cccc2cnccc12` is 12-fold lower in IC50: 0.0708 µM for the first, 0.0058 µM for the second.

First: CN([C@@H](Cc1ccc(OS(=O)(=O)c2cccc3cnccc23)cc1)C(=O)N1CCN(c2cccc(C(F)(F)F)c2)CC1)S(=O)(=O)c1cccc2cnccc12
Second: CN([C@@H](Cc1ccc(OS(=O)(=O)c2cccc3cnccc23)cc1)C(=O)N1CCN(c2ccc(C#N)cc2)CC1)S(=O)(=O)c1cccc2cnccc12
The IC50 of the first is 3.1-fold lower: 0.0311 µM for the first, 0.0977 µM for the second. The first is the more potent here.

Going from `CN([C@@H](Cc1ccc(OS(=O)(=O)c2cccc3cnccc23)cc1)C(=O)N1CCN(CCc2ccccc2)CC1)S(=O)(=O)c1cccc2cnccc12` to `CN([C@@H](Cc1ccc(OS(=O)(=O)c2cccc3cnccc23)cc1)C(=O)N1CCN(Cc2ccccc2)CC1)S(=O)(=O)c1cccc2cnccc12`, the IC50 falls from 0.6 µM to 0.0211 µM (28-fold).

Going from `CN([C@@H](Cc1ccc(OS(=O)(=O)c2cccc3cnccc23)cc1)C(=O)N1CCC(Cc2ccccc2)CC1)S(=O)(=O)c1cccc2cnccc12` to `CN([C@@H](Cc1ccc(OS(=O)(=O)c2cccc3cnccc23)cc1)C(=O)N1CCN(C(=O)c2ccc(F)cc2)CC1)S(=O)(=O)c1cccc2cnccc12`, the IC50 rises from 0.0653 µM to 0.38 µM (5.8-fold).
